# Bioassay records: PubChem BioAssay, The Scripps Research Institute Molecular Screening Center
# mABHD4 FP: ABHD4 (mouse) inhibition, primary FP screen. inhibition, % at 8.92 µM. Q8VD66. purified mABHD4, FP-Rh probe fluorescence polarization. 0.54% of 370,000 active;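 active means inhibition exceeding the mean over every tested compound plus 3 SD, cut at about 30% in these data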
#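 assay system = mABHD4 protein | compound dosing = single nominal dose of 8.92 µM, 0.89% DMSO final | read-out basis = percent inhibition of probe binding, normalized to plate controls | schedule = Enzyme–compound pre-incubation 45 min, then probe 60 min, both 25 °C | detection = fluorescence polarization, excitation 525 nm, emission 598 nm, BODIPY TMR filters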
# TCR CD3 inh: blocks the human TCR-CD3 interaction | TAMRA-labeled TCR probe fluorescence, biochemical | inhibition, % at 9.4 µM | 0.37% of 360,000 active | AID 651800; in the data active means inhibition above about 19%;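 further: recombinant mutant TCR 2C K166C tagged with TAMRA read by polarization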
# HTRA1 inh: inhibitors of human serine peptidase HTRA1; recombinant HTRA1, FP-rhodamine activity-based probe, fluorescence polarization; inhibition, % at 5.96 µM; 0.5% of 340,000 active; AID 504803; in the data active means inhibition above about 36%
# DAGLB inhibitor: blocks human DAGLB lipase activity. AID 504411. HEK293T DAGLB membrane lysate, EnzChek fluorogenic substrate. 0.059% of 340,000 active. inhibition, % at 5.17 µM; in the data active means inhibition above about 34%
# Target sequence (Q8NCG7 whole entry, looked up): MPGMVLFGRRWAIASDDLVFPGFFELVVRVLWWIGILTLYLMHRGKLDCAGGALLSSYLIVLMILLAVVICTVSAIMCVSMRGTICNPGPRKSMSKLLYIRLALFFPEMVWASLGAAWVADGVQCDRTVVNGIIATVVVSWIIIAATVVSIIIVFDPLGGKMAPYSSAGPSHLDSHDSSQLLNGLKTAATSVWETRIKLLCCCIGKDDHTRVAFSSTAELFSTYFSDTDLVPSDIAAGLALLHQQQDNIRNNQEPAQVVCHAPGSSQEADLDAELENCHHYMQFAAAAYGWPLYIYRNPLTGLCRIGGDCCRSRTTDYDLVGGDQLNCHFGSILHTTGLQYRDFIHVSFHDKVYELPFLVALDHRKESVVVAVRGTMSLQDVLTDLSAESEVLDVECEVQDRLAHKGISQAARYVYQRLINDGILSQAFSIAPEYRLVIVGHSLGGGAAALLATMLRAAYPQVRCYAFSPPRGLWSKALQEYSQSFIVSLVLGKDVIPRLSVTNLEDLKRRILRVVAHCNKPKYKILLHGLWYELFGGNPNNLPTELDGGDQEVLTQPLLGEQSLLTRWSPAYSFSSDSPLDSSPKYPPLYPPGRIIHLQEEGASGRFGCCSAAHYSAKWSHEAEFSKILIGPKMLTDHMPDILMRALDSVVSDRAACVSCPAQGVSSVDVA
# SIAE inh: blocks human sialic acid acetylesterase | SIAE FP-Rh probe binding, fluorescence polarization | inhibition, % at 9.66 µM | 0.69% of 370,000 active | AID 1053197;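 active means inhibition above a cutoff: mean of compounds within the control limits plus 3 SD of those, cut at about 17% in these data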
# DAGLB inh conf: DAGLB (human) inhibition, confirmation screen; 73% of 190 active; HEK293T DAGLB membrane lysate, EnzChek fluorogenic substrate; AID 504445; inhibition, % at 5.17 µM; shares compounds with DAGLB inhibitor;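 active means mean inhibition over triplicate wells above a set limit taken from the primary lipase screen, cut at about 34% in these data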
# Numbers stand for hits; – = inactive; · = no result given; ! = a repeat was not active. This is a sample that favours compounds with a hit; in the whole collection about 1.5% have one here.
SMILES,mABHD4 FP,TCR CD3 inh,HTRA1 inh,DAGLB inhibitor,SIAE inh,others
COc1ncccc1-c1cnc2cccnn12,–,–,·,·,–,
CC(CCC(C)C(C)(C)C)[C@@H]1CC[C@H]2C3C[C@H](OS(O)(=S)=S)[C@H]4C[C@H](OS(O)(=S)=S)[C@@H](OS(O)(=S)=S)C[C@]4(C)[C@H]3CC[C@]12C (some centres not stated) (tested in a mixture with another compound),·,·,–,34.8,·,DAGLB inh conf=34.3
O=C1C(=C(c2ccccc2)c2ccccc2)Nc2ccccc21,–,–,–,39.9,–,DAGLB inh conf=38.2
COC(=O)CCC(=O)OC1(C)C(=O)C2=CN(Cc3ccc(OC)cc3)C(c3ccc(OC)cc3)=CC2=C(Br)C1=O (configuration not stated),–,–,–,–,–,
COCCCNc1oc(COc2ccc(Cl)cc2Cl)nc1C#N,–,–,–,–,17.2,
COc1ccc(Br)cc1C(=O)Nc1ccc(N2CCCC2)cc1,–,19.0,–,–,–,
CCOC(=O)c1c(C)[nH]c(O)c1C=Nc1ccc(C(F)(F)F)cc1,–,–,61.9,–,–,
O=Nc1c(-c2c(O)[nH]c3cc(Br)ccc23)[nH]c2ccccc12,–,–,–,47.2,–,DAGLB inh conf=59.2
COc1ccc(NC(=O)c2cccnc2)cc1,–,–,–,–,–,
O=C(CNc1ccc2ccccc2c1)N/N=C/c1ccc(C(=O)O)cc1,–,–,–,–,–,
O=C(COc1ccccc1C(=O)NCc1ccccc1)Nc1ccc(I)cc1,–,·,·,·,–,
COc1ccc2[nH]c(C(=O)N/N=C/c3ccc(O)cc3O)cc2c1,–,–,–,–,24.8,
COC(=O)c1ccccc1NC1=C/C(=N\S(=O)(=O)c2cccs2)c2ccccc2C1=O,–,–,–,41.6!,–,DAGLB inh conf=55.3
CC(=O)c1ccc(NC(=O)COC(=O)c2ccccc2N=Nc2ccc(N(C)C)cc2)cc1,–,–,–,36.2,–,DAGLB inh conf=–
Cc1cc(O)c2c(c1)C(=O)c1cccc(O)c1C2=O,–,–,·,·,–,
O=C(O)c1ccc(-n2cccc2/C=C2/NC(=O)N(c3ccccc3)C2=O)cc1,–,23.7,–,–,–,
CC12CCC3c4ccc(OCCCO)c([N+](=O)[O-])c4CCC3C1CCC2=O (configuration not stated),–,–,·,·,–,
NC(=O)c1ncn([C@@H]2O[C@H](C(=O)N3CCN(Cc4ccccn4)CC3)[C@@H](O)[C@H]2O)n1,–,–,·,·,–,
CCN1CCCCC(NC(=O)Cc2ccccc2)C1=O (configuration not stated),–,·,·,·,–,
CCOC(=O)c1sc(NC(=O)c2cccs2)cc1C,–,–,–,–,–,
CCC(=O)N1CCN(c2ccc(NC(=O)c3ccc4c(c3)OCO4)cc2)CC1,–,–,–,–,101.4,
COc1cc(/C=N/Nc2cccc(C)c2)ccc1OC(=O)c1cccs1,–,–,–,–,–,
Oc1ccc(C2Nc3cccc4cccc(c34)N2)c(O)c1,–,–,41.7,–,19.5,
COc1cc(NC(=O)COC(=O)[C@@H]2CCCN2S(=O)(=O)c2ccc(Cl)cc2)cc(OC)c1OC,–,–,–,–,17.8,
CN1c2ccc([N+](=O)[O-])cc2N(C)C1(C)c1ccccc1 (configuration not stated),–,–,–,36.9,–,DAGLB inh conf=–
SMILES,mABHD4 FP,TCR CD3 inh,HTRA1 inh,DAGLB inhibitor,SIAE inh,others
O=S1(=O)c2ccc(N3CCC[C@@H]3CO)cc2OCCCN1C1CC1,–,·,·,·,–,
CCSC1=NC(=O)/C(=C2/C=Cc3ccccc3N2CC)S1,–,–,–,36.5,–,DAGLB inh conf=40.9
O=[N+]([O-])c1ccc(N2CCN(c3ccccc3)CC2)cc1,–,–,–,34.2,–,DAGLB inh conf=82.3
Cc1cc(/C=C\c2ccc3cc(N(C)C)ccc3[n+]2C)c(C)n1-c1ccccc1,·,·,–,39.0,·,DAGLB inh conf=34.5
COc1ccc2cc3[n+](cc2c1O)CCc1cc2c(cc1-3)OCO2,31.5,24.5,·,·,20.5,
COc1cc([C@H]2c3[nH]c4ccccc4c3C[C@H]3C(=O)N4[C@@H](c5cc(OC)c(OC)c(OC)c5)c5[nH]c6ccccc6c5C[C@H]4C(=O)N23)cc(OC)c1OC,·,·,–,34.9,·,DAGLB inh conf=42.9
O=C(CSc1nc2ccccc2s1)NCCCN1CCOCC1,–,–,–,–,–,
COCCCNc1nc2c(c(=O)[nH]c(=O)n2C)n1CC(O)COc1ccccc1C (configuration not stated),–,–,–,–,18.6,
CCCCCCCCCCCC1=C(O)C(=O)C=C(O)C1=O,·,·,43.0,–,·,
Oc1ccc(/C=N\Nc2cc(N3CCOCC3)nc(N3CCOCC3)n2)c(O)c1,–,–,–,–,23.0,
CCOc1ccc(-c2nc(C#N)c(NCc3ccc4c(c3)OCO4)o2)cc1,–,–,–,–,17.8,
C=CCN1C(=O)[C@@H](CC(=O)NCc2cccc(C(F)(F)F)c2)[C@]2(C(=O)OCC)CCCCC/C=C/12,–,·,·,·,–,
CCn1c(SCC(=O)NCc2ccco2)nnc1C1CCCC1,–,–,–,–,–,
Cc1ccc(C)c(S(=O)(=O)Nc2cc(SCC(=O)O)c(O)c3ccccc23)c1,·,·,44.6,–,·,
CC(=O)Nc1ccc(S(=O)(=O)N2CCN(S(=O)(=O)c3ccc(NC(C)=O)cc3)CC2)cc1,–,–,–,–,–,
COc1cccc(N2CCN(C(=O)CCn3nnc4ccccc43)CC2)c1,–,·,·,·,–,
N#C/C(=N\Nc1ccc([N+](=O)[O-])cc1)C(N)=S,–,–,–,37.6,–,DAGLB inh conf=–
Nc1ccc(S(=O)(=O)c2cc(O)c3ccccc3c2O)cc1,48.1,–,–,–,–,
C=CCN(CC#Cc1ccc(OC)cc1)CC=C,–,·,·,·,–,
CCN1CCN(C(=O)c2cc3sccc3n2CC(=O)c2ccccc2)CC1,–,–,–,–,67.2,
COc1ccc(C(NC(=O)c2cccnc2)c2cc(Cl)c3cccnc3c2O)cc1OC (configuration not stated),–,–,45.3,–,–,
CCCC(=O)C1=C(N(C)c2ccccc2)CC(C)(C)CC1=O,–,–,–,–,–,
COc1cc2c(cc1NC(=O)CSc1nnc(-c3cccc(Cl)c3)n1-c1ccccc1)oc1ccccc12,–,·,·,·,–,
CCOC(=O)CCCNC(=O)OC1CCC12CCC(c1ccccc1)CC2 (configuration not stated),–,·,·,·,–,
Cc1[nH]c2ccccc2c1C(C#N)(C#N)C1C(=O)c2ccccc2C1=O,39.0,–,–,–,–,
COC(=O)C1=C(C)N(Cc2ccccc2C(F)(F)F)C(=NCc2ccccc2)NC1CCc1ccccc1 (configuration not stated),–,–,·,·,–,
Oc1ccc2[nH]cc(-c3cccs3)c2c1-c1ccccc1,–,·,·,·,–,
